Measured values published in ChEMBL document CHEMBL1154191, “Evaluation of spirocyclic 3-(3-fluoropropyl)-2-benzofurans as sigma1 receptor ligands for neuroimaging with positron emission tomography” (J Med Chem, 2009).

Tests used:
Lung [1] = test: Biodistribution in CD1 mouse lung assessed per gram of wet tissue at 400 to 600 kBq, iv after 60 mins post-injection by gamma counting; format: ADME, organism-based; details: in vivo, 1 h
Outline: (§1)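 Female CD-1 mice (~8-12 weeks, 20-28 g), habituated ≥48 h and fasted 24 h with water available. The [18F] tracer (>150 GBq/μmol at end of synthesis) was given in 200 μL saline into the tail vein of conscious animals. At each time point, n=4-5, mice were anaesthetised, blood and urine sampled, then killed by cervical dislocation. Organs were weighed and γ-counted, and values calculated as % ID/g wet tissue.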

Liver [2] = test: Biodistribution in CD1 mouse liver assessed per gram of wet tissue at 400 to 600 kBq, iv after 60 mins post-injection by gamma counting; format: ADME, organism-based; details: in vivo, 1 h; outline: as §1
Kidney [3] = test: Biodistribution in CD1 mouse kidney assessed per gram of wet tissue at 400 to 600 kBq, iv after 60 mins post-injection by gamma counting; format: ADME, organism-based; details: in vivo, 1 h
Outline: (§2)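 Female CD-1 mice (~8-12 weeks, 20-28 g) were fasted 24 h with free water. Conscious mice got 400-600 kBq [¹⁸F] tracer in saline by tail vein. At 5, 30, 60 or 120 min (n=4-5 per time) they were anesthetized, blood and urine sampled, then killed by cervical dislocation. Organs were weighed and γ-counted, giving % ID/g wet tissue.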

[4] = Biodistribution in CD1 mouse adrenal gland assessed per gram of wet tissue at 400 to 600 kBq, iv after 60 mins post-injection by gamma counting; format: ADME, organism-based; details: in vivo, 1 h; outline: as §2
[5] = Biodistribution in CD1 mouse gonad assessed per gram of wet tissue at 400 to 600 kBq, iv after 60 mins post-injection by gamma counting; format: ADME, organism-based; details: in vivo, 1 h; outline: as §2
Mus musculus [6] = test: Plasma concentration in CD1 mouse assessed per gram of wet tissue at 400 to 600 kBq, iv after 120 mins post-injection by gamma counting; format: ADME, organism-based; details: in vivo, 2 h
Outline: (§3)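 Female CD-1 mice (~8-12 weeks, 20-28 g), fasted 24 h with free access to water. 400-600 kBq [18F] tracer in 200 μL saline given by tail vein to conscious mice. At 5, 30, 60 or 120 min pi (n=4-5 per time) mice anaesthetised, blood taken, then euthanised. Samples weighed, γ-counted, %ID/g wet tissue calculated.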

Lung [7] = test: Biodistribution in CD1 mouse lung assessed per gram of wet tissue at 400 to 600 kBq, iv after 120 mins post-injection by gamma counting; format: ADME, organism-based; details: in vivo, 2 h; outline: as §1
Stomach = test: Biodistribution in CD1 mouse stomach assessed per gram of wet tissue at 400 to 600 kBq, iv after 120 mins post-injection by gamma counting; format: ADME, organism-based; details: in vivo, 2 h; outline: as §1
[8] = Biodistribution in CD1 mouse urine assessed as per gram of wet bladder at 400 to 600 kBq, iv after 120 mins post-injection by gamma counting; format: ADME, organism-based; details: in vivo, 2 h; outline: as §1
Cerebellum [9] = test: Biodistribution in CD1 mouse cerebellum assessed per gram of wet tissue at 400 to 600 kBq, iv after 60 mins post-injection by gamma counting in presence of 1 mg/kg, ip sigma 1/sigma 2 receptor antagonist haloperidol treated before compound addition; format: organism-based; set-up: dose 1 mg/kg, route intravenous; details: in vivo, 1 h
Outline: (§4)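 Blocking arm in fasted female CD-1 mice (n=5). […] Animals were killed at 60 min post-injection, and organs were weighed and γ-counted as % ID/g wet tissue. Percent change was taken against the 60 min control group, with two-tailed unpaired Student's t test.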

Lung [10] = test: Biodistribution in CD1 mouse lung assessed per gram of wet tissue at 400 to 600 kBq, iv after 60 mins post-injection by gamma counting in presence of 1 mg/kg, ip sigma 1/sigma 2 receptor antagonist haloperidol treated before compound addition; format: organism-based; set-up: route intravenous; details: in vivo, 1 h
Outline: (§5)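 They were killed at 60 min pi, and organs were weighed and γ-counted as % ID/g wet tissue. Comparison with controls used Student's t test (independent, two-tailed).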

Liver [11] = test: Biodistribution in CD1 mouse liver assessed increase in drug uptake at 400 to 600 kBq, iv after 60 mins post-injection by gamma counting in presence of 1 mg/kg, ip sigma 1/sigma 2 receptor antagonist haloperidol treated before compound addition; format: organism-based; set-up: dose 1 mg/kg, route intravenous; details: in vivo, 1 h; outline: as §4
Kidney [12] = test: Biodistribution in CD1 mouse kidney assessed per gram of wet tissue at 400 to 600 kBq, iv after 60 mins post-injection by gamma counting in presence of 1 mg/kg, ip sigma 1/sigma 2 receptor antagonist haloperidol treated before compound addition; format: organism-based; set-up: dose 1 mg/kg, route intravenous; details: in vivo, 1 h; outline: as §4
[13] = Biodistribution in CD1 mouse urine assessed per gram of wet bladder at 400 to 600 kBq, iv after 60 mins post-injection by gamma counting in presence of 1 mg/kg, ip sigma 1/sigma 2 receptor antagonist haloperidol treated before compound addition; format: organism-based; set-up: route intravenous; details: in vivo, 1 h; outline: as §5
Spleen [14] = test: Biodistribution in CD1 mouse spleen assessed per gram of wet tissue at 400 to 600 kBq, iv after 60 mins post-injection by gamma counting in presence of 1 mg/kg, ip sigma 1/sigma 2 receptor antagonist haloperidol treated before compound addition; format: organism-based; set-up: route intravenous; details: in vivo, 1 h; outline: as §5
[15] = Ratio of drug level in cerebellum to plasma in CD1 mouse at 400 to 600 kBq, iv after 30 mins post-injection; format: ADME, organism-based
Outline: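 Female CD-1 mice (~8-12 weeks, 20-28 g), fasted 24 h with free water; 400-600 kBq tracer in 200 μL saline by tail vein into conscious animals. Killed at set times pi (n=4-5 per time); blood and organs weighed, γ-counted, expressed as % ID/g wet tissue; ratio from cerebellum and plasma uptake.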

Spleen [16] = test: Drug uptake in CD1 mouse spleen at 400 to 600 kBq, iv after 120 mins post-injection by gamma counting relative to initial uptake; format: ADME, organism-based; details: in vivo, 2 h
Outline: (§6)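 Organ % ID/g was measured by γ-counting after tail-vein injection of 400-600 kBq [18F] tracer in saline to fasted female CD-1 mice (n=4-5 per time). The 120 min pi value is expressed relative to the initial (5 min pi) uptake.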

[17] = Drug uptake in CD1 mouse thymus at 400 to 600 kBq, iv after 120 mins post-injection by gamma counting relative to initial uptake; format: ADME, organism-based; details: in vivo, 2 h; outline: as §6
[18] = Chemical stability assessed as occurrence of defluorination by radio-TLC and analytical radio-HPLC; format: physicochemical
Mus musculus [19] = test: Plasma concentration in CD1 mouse assessed per gram of wet tissue at 400 to 600 kBq, iv after 5 mins post-injection by gamma counting; format: ADME, organism-based; details: in vivo; outline: as §3
Lung [20] = test: Biodistribution in CD1 mouse lung assessed per gram of wet tissue at 400 to 600 kBq, iv after 5 mins post-injection by gamma counting; format: ADME, organism-based; details: in vivo; outline: as §1
Liver [21] = test: Biodistribution in CD1 mouse liver assessed per gram of wet tissue at 400 to 600 kBq, iv after 5 mins post-injection by gamma counting; format: ADME, organism-based; details: in vivo; outline: as §1
Mus musculus [22] = test: Plasma concentration in CD1 mouse assessed per gram of wet tissue at 400 to 600 kBq, iv after 30 mins post-injection by gamma counting; format: ADME, organism-based; details: in vivo, 0.5 h; outline: as §3
Brain = test: Biodistribution in CD1 mouse brain assessed per gram of wet tissue at 400 to 600 kBq, iv after 30 mins post-injection by gamma counting; format: ADME, organism-based; details: in vivo, 0.5 h; outline: as §2
Muscle tissue = test: Biodistribution in CD1 mouse muscle assessed per gram of wet tissue at 400 to 600 kBq, iv after 30 mins post-injection by gamma counting; format: ADME, organism-based; details: in vivo, 0.5 h; outline: as §1
Cerebellum [23] = test: Biodistribution in CD1 mouse cerebellum assessed per gram of wet tissue at 400 to 600 kBq, iv after 60 mins post-injection by gamma counting; format: ADME, organism-based; details: in vivo, 1 h; outline: as §2

Question: For [18F]CCCC1OC2(CCN(Cc3ccccc3)CC2)c2ccccc21 (stereo unspecified), which Drug uptake (Lung [1]) is on record?
Answer: 4.64 %ID

Question: What about the Drug uptake (Liver [2]) of the same compound?
Answer: 3.24 %ID

Question: And the Drug uptake (Kidney [3])?
Answer: 5.14 %ID

Question: And the Drug uptake [4]?
Answer: 7.78 %ID

Question: What about the Drug uptake [5] of the same compound?
Answer: 4.22 %ID

Question: And the Drug uptake (Mus musculus [6])?
Answer: 0.44 %ID

Question: And the Drug uptake (Lung [7])?
Answer: 3.37 %ID

Question: And the Drug uptake (Stomach)?
Answer: 3.12 %ID

Question: What about the Drug uptake [8] of the same compound?
Answer: 49.2 %ID

Question: What about the Drug uptake (Cerebellum [9]) of the same compound?
Answer: 0.63 %ID

Question: What about the Drug uptake (Lung [10]) of the same compound?
Answer: 2.11 %ID

Question: What about the Drug uptake (Liver [11]) of the same compound?
Answer: 3.89 %ID

Question: What about the Drug uptake (Kidney [12]) of the same compound?
Answer: 3.42 %ID

Question: What about the Drug uptake [13] of the same compound?
Answer: 22.5 %ID

Question: And the Drug uptake (Spleen [14])?
Answer: 1.89 %ID

Question: What about the Kp at 0.5 h [15] of the same compound?
Answer: 3.86

Question: And the Drug uptake (Spleen [16])?
Answer: > 70%

Question: And the Drug uptake [17]?
Answer: > 70%

Question: What about the Stability [18] of the same compound?
Answer: Stable

Question: What about the Drug uptake (Mus musculus [19]) of the same compound?
Answer: 1.85 %ID

Question: What about the Drug uptake (Lung [20]) of the same compound?
Answer: 16.2 %ID

Question: What about the Drug uptake (Liver [21]) of the same compound?
Answer: 5.54 %ID

Question: And the Drug uptake (Mus musculus [22])?
Answer: 0.96 %ID

Question: And the Drug uptake (Brain)?
Answer: 3.18 %ID

Question: What about the Drug uptake (Muscle tissue) of the same compound?
Answer: 1.8 %ID

Question: And the Drug uptake (Cerebellum [23])?
Answer: 2.99 %ID
